Experimental data from ChEMBL document CHEMBL1149551, “Novel selective PPARdelta agonists: optimization of activity by modification of alkynylallylic moiety” (Bioorg Med Chem Lett, 2007).

What was measured:
[1] = target: T1, Peroxisome proliferator-activated receptor alpha (Homo sapiens, UniProt Q07869); experiment: Agonist activity at human PPARalpha by transactivation assay; type: functional
T1 sequence (Q07869 whole entry): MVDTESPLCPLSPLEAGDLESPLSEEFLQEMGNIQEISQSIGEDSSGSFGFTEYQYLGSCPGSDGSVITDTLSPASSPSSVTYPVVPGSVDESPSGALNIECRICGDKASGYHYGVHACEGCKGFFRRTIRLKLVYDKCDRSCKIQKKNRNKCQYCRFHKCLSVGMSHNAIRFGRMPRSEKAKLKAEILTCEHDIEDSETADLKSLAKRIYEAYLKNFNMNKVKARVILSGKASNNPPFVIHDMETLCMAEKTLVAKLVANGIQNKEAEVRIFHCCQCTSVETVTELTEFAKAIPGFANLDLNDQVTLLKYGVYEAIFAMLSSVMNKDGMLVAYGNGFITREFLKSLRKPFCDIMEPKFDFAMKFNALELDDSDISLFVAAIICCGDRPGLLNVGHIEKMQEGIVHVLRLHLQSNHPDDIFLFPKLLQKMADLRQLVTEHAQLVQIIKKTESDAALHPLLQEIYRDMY

[2] = target: T2, Peroxisome proliferator-activated receptor delta (Homo sapiens, UniProt Q03181)
T2 sequence (Q03181 whole entry): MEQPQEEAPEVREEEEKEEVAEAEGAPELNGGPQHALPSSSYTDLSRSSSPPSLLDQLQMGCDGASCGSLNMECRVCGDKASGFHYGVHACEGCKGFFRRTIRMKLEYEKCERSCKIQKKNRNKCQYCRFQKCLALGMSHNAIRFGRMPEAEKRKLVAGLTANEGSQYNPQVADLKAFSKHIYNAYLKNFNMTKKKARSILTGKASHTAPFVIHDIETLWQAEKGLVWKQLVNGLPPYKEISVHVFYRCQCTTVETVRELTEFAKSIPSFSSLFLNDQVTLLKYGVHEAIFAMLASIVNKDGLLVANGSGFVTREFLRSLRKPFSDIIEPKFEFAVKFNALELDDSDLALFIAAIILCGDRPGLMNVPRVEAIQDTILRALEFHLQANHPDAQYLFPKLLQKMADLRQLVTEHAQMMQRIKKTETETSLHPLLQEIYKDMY

[3] = target: T3, Peroxisome proliferator-activated receptor gamma (Homo sapiens, UniProt P37231); type: functional
T3 sequence (P37231 whole entry): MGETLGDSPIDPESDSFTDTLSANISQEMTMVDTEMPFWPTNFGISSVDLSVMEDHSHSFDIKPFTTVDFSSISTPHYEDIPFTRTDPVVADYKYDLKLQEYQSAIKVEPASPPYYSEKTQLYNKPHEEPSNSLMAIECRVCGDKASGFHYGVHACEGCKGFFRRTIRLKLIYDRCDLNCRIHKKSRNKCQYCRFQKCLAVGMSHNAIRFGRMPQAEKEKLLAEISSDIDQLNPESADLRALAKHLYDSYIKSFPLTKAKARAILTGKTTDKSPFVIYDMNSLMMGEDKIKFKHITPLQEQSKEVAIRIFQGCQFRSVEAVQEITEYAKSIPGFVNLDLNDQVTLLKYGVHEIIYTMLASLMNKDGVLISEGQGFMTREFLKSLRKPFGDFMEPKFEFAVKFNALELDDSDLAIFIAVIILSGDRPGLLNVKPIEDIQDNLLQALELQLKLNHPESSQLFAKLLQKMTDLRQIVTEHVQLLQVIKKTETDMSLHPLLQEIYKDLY

[4] = target: T4, Peroxisome proliferator-activated receptor alpha (Homo sapiens) (UniProt Q07869); experiment: Agonist activity at human PPARalpha by transactivation assay relative to NNC 61-4655; type: functional
T4 sequence (whole entry): T1 sequence (Q07869 whole entry)
Outline: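 Transactivation run in at least three separate experiments, each at five or more concentrations from 0.001 to 30 µM. EC50 is the concentration giving half of the compound's own maximal activity, reported as the mean. Efficacy is given relative to the maximal activity of the reference PPARα agonist.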

Row | SMILES | EC50 [1] [µM] | EC50 [2] [µM] | EC50 [3] [µM] | %max [4] [%]
1 | CCO[C@@H](Cc1ccc(OC/C=C/C#Cc2ccccc2)cc1)C(=O)O | 0.01 | 6.4 | 2.6 | 
2 | CN(CCOc1ccc(CC2SC(=O)NC2=O)cc1)c1ccccn1 (stereo unspecified) |  |  |  | > 24
3 | Cc1cc2cc(C(C#Cc3ccc(C)s3)/C=C\COc3ccc(OCC(=O)O)c(C)c3)ccc2o1 (stereo unspecified) | 5.8 | 0.15 | > 10 | < 10
4 | Cc1cc(SCc2sc(-c3ccc(C(F)(F)F)cc3)nc2C)ccc1OCC(=O)O |  |  |  | 68
5 | CCO[C@@H](Cc1ccc(OC/C=C(\C#Cc2ccccc2)c2ccccc2)cc1)C(=O)O | > 10 |  | > 10 | 
6 | Cc1cc(OC/C=C\C(C#Cc2ccccc2)c2cnc3ccccc3c2)ccc1OCC(=O)O (stereo unspecified) | 4.1 |  | 6.6 | 33
7 | Cc1ccc(C#CC(/C=C\COc2ccc(OCC(=O)O)c(C)c2)c2ccc(Br)cc2)s1 (stereo unspecified) | > 10 | 0.22 |  | > 15
8 | Cc1cc(OC/C=C(\C#Cc2ccccc2)c2ccc(Br)cc2)ccc1OCC(=O)O |  |  |  | < 10
9 | COc1ccc(C#CC(/C=C\CSc2ccc(OCC(=O)O)c(C)c2)c2ccc(-c3ccccc3)cc2)cc1 (stereo unspecified) | > 10 | 0.011 | > 10 | > 58
10 | Cc1cc(OC/C=C\C(C#Cc2ccc(C(F)(F)F)cc2)c2ccc(Br)cc2)ccc1OCC(=O)O (stereo unspecified) | > 10 | 0.13 |  | > 19
11 | Cc1ccc(-c2ccc(/C(C#Cc3ccccc3)=C/COc3ccc(OCC(=O)O)c(C)c3)cc2)s1 | > 10 |  | > 10 | > 60
12 | Cc1cc(OC/C=C(\C#Cc2ccccc2)c2ccccc2)ccc1OCC(=O)O |  |  |  | < 10
13 | Cc1cc(SC/C=C\C(C#Cc2ccccc2)c2ccc(Br)cc2)ccc1OCC(=O)O (stereo unspecified) | > 10 | 0.16 | > 10 | > 24
14 | Cc1cc(SC/C=C/C#Cc2ccccc2)ccc1OCC(=O)O | 14 | 12.1 |  | 
15 | Cc1cc(OC/C=C\C(C#Cc2ccccn2)c2ccc(Br)cc2)ccc1OCC(=O)O (stereo unspecified) | > 10 | 0.24 |  | > 22
16 | Cc1cc2cc(C(C#Cc3ccc(F)cc3)/C=C\COc3ccc(OCC(=O)O)c(C)c3)ccc2o1 (stereo unspecified) | > 10 |  | > 10 | > 41
